Measured values as given in publication PMC3158820 (ACS chemical biology, 2011).
Entries after “also recorded” stand apart in the source; their conditions may differ.

Assays:
human ClpXP [1] = assay: Inhibition of α-casein degradation by hClpXP; assay type: biochemical; details: 10 µM DBN93, 10 µM casein, 2 µM ClpX and 2 µM ClpP, 5 mM ATP, SDS-PAGE
Summary of the method: (§1)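 Digests in 50 mM Tris pH 8.1, 15 mM Mg(OAc)₂, 5 mM DTT were run at 37 °C ±inhibitor. Aliquots were quenched with SDS loading dye at time points from 0 to 90 min, run on 12.5% SDS-PAGE and stained with Coomassie Blue.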

[2] = test system: HeLa mitochondrial lysate immunodepleted of Lon; assay: FRETN 89–98 cleavage in Lon-immunodepleted HeLa mitochondrial lysate; assay type: biochemical, human; details: 10 µM DBN93, 100 µM FRETN 89–98, 1 mM ATP; at least three trials
Summary of the method: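 Affinity-purified anti-hLon was incubated overnight at 4 °C with HeLa mitochondria in 25 mM Tris pH 7.5, 100 mM NaCl, 0.1% Tween 20. Protein A agarose was pelleted, and the supernatant was desalted into 50 mM KPi pH 7, 20% glycerol, 0.1% Tween 20, then Bradford-quantified. Emission at 420 nm (ex 320 nm) was read for 1 hr.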

[3] = test system: Lon in isolated rat liver mitochondria; assay: In organello degradation of 35S-labeled StAR in isolated mitochondria; assay type: cell-based
Summary of the method: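 ³⁵S-Met StAR precursor was made by in vitro transcription and reticulocyte-lysate translation, then imported for 30 min at 30 °C into rat liver mitochondria (600 µg) in HSB buffer with ATP, GTP, NADH and creatine kinase system. Non-imported protein was removed with trypsin on ice, then trypsin inhibitor. Pellets were chased at 30 °C ±inhibitor, TCA-precipitated, run on 12% SDS-PAGE with autoradiography, and bands quantified. Mean of 3 independent experiments, SEM, Student's t-test.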

S. Typhimurium Lon = details: cited from earlier work
human Lon [4] = target: T1, human Lon (Homo sapiens, UniProt P36776); assay: Inhibition of α-casein degradation by hLon; assay type: biochemical; details: 10 µM DBN93, 10 µM casein, 1 µM hLon, 5 mM ATP, SDS-PAGE
T1 sequence (P36776 68-959): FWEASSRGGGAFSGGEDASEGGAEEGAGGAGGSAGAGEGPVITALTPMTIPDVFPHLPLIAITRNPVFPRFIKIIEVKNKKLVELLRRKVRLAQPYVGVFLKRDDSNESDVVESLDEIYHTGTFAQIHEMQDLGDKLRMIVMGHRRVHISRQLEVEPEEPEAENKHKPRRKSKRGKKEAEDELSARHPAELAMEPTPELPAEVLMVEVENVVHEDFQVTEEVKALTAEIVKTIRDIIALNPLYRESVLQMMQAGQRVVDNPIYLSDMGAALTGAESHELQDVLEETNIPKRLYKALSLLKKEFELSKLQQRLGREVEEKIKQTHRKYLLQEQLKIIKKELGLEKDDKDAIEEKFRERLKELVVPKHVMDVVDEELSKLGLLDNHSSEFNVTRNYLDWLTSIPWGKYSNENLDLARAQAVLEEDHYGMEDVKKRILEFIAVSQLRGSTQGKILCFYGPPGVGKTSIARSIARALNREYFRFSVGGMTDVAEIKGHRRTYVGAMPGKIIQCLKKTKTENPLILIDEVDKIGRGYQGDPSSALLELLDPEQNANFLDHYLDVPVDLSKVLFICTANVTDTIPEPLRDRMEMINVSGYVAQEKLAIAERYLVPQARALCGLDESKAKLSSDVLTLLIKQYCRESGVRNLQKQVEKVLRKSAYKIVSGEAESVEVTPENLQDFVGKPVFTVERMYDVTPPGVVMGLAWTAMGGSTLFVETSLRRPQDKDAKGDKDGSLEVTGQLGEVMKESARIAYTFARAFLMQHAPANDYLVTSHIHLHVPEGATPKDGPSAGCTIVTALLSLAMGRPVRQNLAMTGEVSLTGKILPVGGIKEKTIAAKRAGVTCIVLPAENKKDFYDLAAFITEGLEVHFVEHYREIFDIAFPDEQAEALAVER
Summary of the method: as §1

human ClpXP [5] = assay: Steady state peptidase activity assay; assay type: biochemical
human 20S proteasome = assay: Steady state peptidase activity assay; assay type: biochemical; details: 2 µM DBN93, 200 nM human 20S proteasome, 100 µM FRETN 89–98, 500 µM ATP
Summary of the method: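 Run in 50 mM HEPES pH 8.0, 5 mM Mg(OAc)₂, 2 mM DTT at 37 °C, with reactions started by adding 20S proteasome. Cleavage was read as fluorescence emission at 420 nm (ex 320 nm). Rate was taken from the slope of the linear phase of the time course.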

human Lon [6] = target: T1, human Lon; assay: Time-dependent inhibition of human Lon peptidase activity; assay type: biochemical
[7] = S. Typhimurium Lon, error s.e.m.

In the case of dansyl-YRGIT-Abu-B(OH)2 [DBN93], the “inhibition of α-casein degradation by hClpXP” value (human ClpXP [1]) is reported as “not by hClpXP”, the “effect on peptide cleavage in Lon-immunodepleted mitochondria” value [2] is reported as “no decrease in peptide cleavage” and the “inhibition of StAR degradation in mitochondria” value ([3]; 10 µM DBN93, 1 or 2 hr chase, rat mitochondria, n=3) is reported as “inhibits degradation of StAR”. For the same substance, the “penetration of mitochondrial membranes” value ([3]; intact rat mitochondria, 10 µM DBN93, inferred from StAR degradation) was “can penetrate the mitochondrial membranes”, the “inhibition of Lon” value (S. Typhimurium Lon; 4 µM DBN93 (condition of the hClpXP test)) was “completely inhibited” and the k3 (S. Typhimurium Lon; [7]) was 1.0 ± 0.3 × 10^5 M^−1s^−1. For the same substance, the k4 (S. Typhimurium Lon; [7]) was 0.022 ± 0.007 s⁻¹, the k5 (S. Typhimurium Lon; [7]) was 0.0032 ± 0.0003 s⁻¹ and the k6 (S. Typhimurium Lon; [7]) was 0.00028 ± 0.00002 s⁻¹. For the same substance, the “inhibition of α-casein degradation by hLon” value (human Lon [4]) was “inhibited α-casein degradation by hLon”, the “inhibition of hClpXP” value (human ClpXP [5]; general statement) was “does not inhibit this protease; also recorded: not inhibited” and the “effect on cleavage of FRETN 89–98 by hClpXP” value (human ClpXP [5]; up to 4 µM DBN93 (1 and 4 µM, Figure 5a)) was “not affected”. The “inhibition of 20S proteasome catalyzed cleavage of FRETN 89–98” value (human 20S proteasome) was “inhibited the cleavage; also recorded: inhibits”, the “time dependence of inhibition of hLon peptidase activity” value (human Lon [6]; Figure 3, panel a) was “inhibited by DBN93 in a time-dependent manner” and the “Ki* of hLon vs Ki* of bacterial Lon” value (human Lon [6]; overall inhibitor potency) was “comparable to the Ki* determined previously for bacterial Lon”.
